Screening results from PubChem BioAssay.
Shown are actives, neighbours in structure and some others; about 1% of the full set was active somewhere.
KLK5 inh – kallikrein 5 (human) inhibition | Q9Y337 | recombinant hK5, fluorogenic AMC substrate cleavage | AID 873 | actives 0.59% (n = 210,000) | inhibition, % at 5 µM;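 active = inhibition of 40% or more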;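 also: 0% = enzyme controls without compound and 100% = no-enzyme blanks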
HSV augment – increases HSV replication in cells. HSV replication augmentation in cells, fold increase. maximum fold increase. actives 0.005% (n = 220,000). AID 1956; in the data active = maximum fold increase above about 1.5; inconclusive = no clear call, values can overlap the other calls; tested in PC3 cells
FXIIa inh 1536 – inhibitors of human coagulation factor XIIa; P00748; purified FXIIa, Boc-QGR-AMC fluorogenic substrate, 2 h; inhibition, % at 5 µM; actives 0.3% (n = 220,000); in the data active = inhibition above about 40%;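 also: 0% = enzyme with no compound and 100% = blank without enzyme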
Furin inh – human furin inhibition | P09958 | purified furin, fluorogenic substrate cleavage | inhibition, % at 20 µM or 30 µM | actives 0.061% (n = 220,000) | AID 463115; in the data active = inhibition above about 25%
Target sequence (P09958 108-714 limits assumed): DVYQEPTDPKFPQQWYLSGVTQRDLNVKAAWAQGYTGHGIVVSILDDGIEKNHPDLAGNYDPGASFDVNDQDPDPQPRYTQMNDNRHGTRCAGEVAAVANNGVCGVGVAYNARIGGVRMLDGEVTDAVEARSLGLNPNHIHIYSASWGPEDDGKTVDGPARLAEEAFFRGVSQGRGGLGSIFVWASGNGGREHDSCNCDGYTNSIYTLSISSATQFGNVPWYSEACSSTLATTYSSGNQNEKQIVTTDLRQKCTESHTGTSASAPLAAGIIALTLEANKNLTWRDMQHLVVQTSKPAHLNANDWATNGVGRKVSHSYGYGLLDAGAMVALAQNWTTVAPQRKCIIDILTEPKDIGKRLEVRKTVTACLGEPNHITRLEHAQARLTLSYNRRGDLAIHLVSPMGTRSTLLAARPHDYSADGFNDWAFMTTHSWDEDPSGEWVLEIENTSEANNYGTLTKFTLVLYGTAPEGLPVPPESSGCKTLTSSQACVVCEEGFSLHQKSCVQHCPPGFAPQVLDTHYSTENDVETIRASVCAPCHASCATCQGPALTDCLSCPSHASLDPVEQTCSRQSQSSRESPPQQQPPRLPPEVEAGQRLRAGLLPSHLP
thrombin 1536 – blocks human thrombin protease activity. P00734. alpha-thrombin, Boc-VPR-AMC fluorogenic substrate cleavage. inhibition, % at 5 µM. actives 0.26% (n = 220,000);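 active = inhibition at or above 40%; inactive = inhibition below 40%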;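 also: 0% = enzyme with no compound and 100% = wells without enzyme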
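System – human alpha-thrombin protein · Reagent – Boc-VPR-AMC substrate, 15 µM final · Compound – 5 µM single dose in 0.2% DMSO · Schedule – reaction at room temperature · Technique – AMC fluorescence at 355 nm excitation and 460 nm emission · Read-out basis – % inhibition relative to enzyme controls and enzyme-free blanks · Control set – no-compound enzyme wells and no-enzyme blanks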
FXIa inh 1536 – inhibitors of human coagulation factor XIa | P03951 | purified FXIa, Boc-Glu-Ala-Arg-AMC fluorogenic substrate | inhibition, % at 5 µM | actives 0.14% (n = 220,000);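 active = inhibition of at least 40%; inactive = inhibition below 40%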;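 also: fluorescence of freed AMC excited at 355 nm; 0% = enzyme without compound and 100% = no enzyme blank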
Starred values were filed as active, the others as inactive; i = inactive; ? = inconclusive; / = no result shown.

SMILES	KLK5 inh	HSV augment	FXIIa inh 1536	Furin inh	thrombin 1536	FXIa inh 1536
N#Cc1c2n(c3c(=O)n(Cc4ccccc4)cnc13)CCCC2	-21	i	44*	-5	9	15
C=CCn1c(C)nnc1SCC(=O)c1[nH]c(C)c(C(C)=O)c1C	-2	i	-1	-11	-7	-4
COc1ccc(N2C(=O)C(Cl)=C(N3CCCC(C)C3)C2=O)cc1 (centres undefined)	2	i	57*	3	4	44*
COc1ccc(C(=O)c2c(-c3ccsc3)oc3ccc(-c4ccc(OC)cc4)cc23)cc1	/	i	/	/	/	/
O=C(Nc1nnc(-c2ccccc2)s1)c1cc(S(=O)(=O)N2CCOCC2)c(Cl)cc1Cl	5	i	41*	-9	4	25
O=C(COC(=O)CCN1C(=O)c2cccc([N+](=O)[O-])c2C1=O)NCc1ccccc1	42*	i	26	-5	-8	38
Nc1ccccc1Nc1ccncc1[N+](=O)[O-]	-2	i	-11	-22	-8	-3
CCOc1cc(/C=C2/SC(=S)NC2=O)ccc1OC(=O)c1ccco1	-4	4.6*	3	7	1	0
CCOC(=O)Cc1csc(NC(=O)c2sc3nc4cc(C)ccc4cc3c2N)n1	-5	i	11	-1	0	10
Cc1c(NS(=O)(=O)c2ccc(Cl)c(C(=O)OCC(=O)NCc3ccco3)c2)c(=O)n(-c2ccccc2)n1C	24	i	17	-6	46*	19
COCCCNC(=O)c1cc(C)nn1-c1ccccc1	1	i	12	-26	2	1
O=C1C=C(NCc2ccc(Cl)cc2)CCC1	50*	?	23	-14	14	5
Cc1c(/C(O)=C2/C(=O)C(=O)N(CCN3CCOCC3)C2c2cccs2)cnn1-c1ccccc1 (centres undefined)	32	i	105*	8	22	10
Nc1c(C(=O)N/N=C/c2cccnc2)oc2nc(-c3ccco3)cc(-c3ccco3)c12	-9	i	1	-8	-6	-1
COc1ccc(C2/C=C\CN(C(=O)c3ccccc3)[C@H](Cc3ccccc3)C(=O)N2Cc2ccc(F)cc2)cc1 (some centres undefined)	3	i	12	-22	4	3
COc1ccc(-n2nc3c(c2NC(=O)c2ccc(S(=O)(=O)N4CCOCC4)cc2)CS(=O)C3)cc1 (centres undefined)	-18	i	-1	-9	-4	-8
Cc1ccc(Cn2cc(/C=N/NC(=O)Cc3nnc(NC(=O)c4ccc(C)cc4)s3)c3ccccc32)cc1	10	i	40*	-5	31	28
CC(C)Cn1c(N)c(C(=O)COC(=O)c2ccc([N+](=O)[O-])o2)c(=O)n(C)c1=O	-2	i	10	-20	-15	-4
Cc1cc(C(=O)CSc2nnnn2C)c(C)n1-c1cccc(F)c1	34	i	23	-12	49*	14
Cc1ccc(S(=O)(=O)N2CCN(CC(=O)N/N=C\c3cccnc3)CC2)cc1	41*	i	6	-19	11	11
CCOC(=O)C1=C(C)N(CCCC(=O)O)C(=O)NC1c1ccc2ccccc2c1 (centres undefined)	/	i	/	/	/	/
COc1cc(CC(=O)Nc2nccs2)cc(OC)c1OC	43*	i	3	-10	5	-1
CC(=O)c1cccc(NC(=O)c2csc(-n3nc(C)cc3C(F)(F)F)n2)c1	56*	i	21	-20	19	11
COc1ccccc1C(=O)NNC(=O)c1ccc(Cl)cc1	-5	i	5	-11	-9	-1
CCc1nnc(NC(=O)CSc2nnc(C3CCCCC3)n2-c2cccc(Cl)c2)s1	-22	i	17	29*	5	9
SMILES	KLK5 inh	HSV augment	FXIIa inh 1536	Furin inh	thrombin 1536	FXIa inh 1536
COc1ccc(NC2=NC(=S)N(c3ccccc3C)C23CCCCC3)cc1	-11	i	8	-22	-1	-7
Cc1cccc(C)c1NC(=S)N/N=C/c1c(Cl)cccc1Cl	23	i	29	-14	50*	31
CCNc1nc(SCC(=O)OC)nc(N2CCOCC2)n1	-12	i	3	-19	-7	-16
Cc1noc(C)c1CSCC(=O)NC1=NCCS1	/	i	/	-25	/	/
CC1=[N+]([O-])C(C)(C)C(c2ccc(Br)cc2)=[N+]1[O-]	-18	i	6	3	-7	9
N/C(=N\OC(=O)c1ccc(Cl)c(Cl)c1)c1ccccn1	8	i	18	-19	9	-2
CCn1c(C)nc2cc(C(=O)N/N=C(\C)c3ccc(OC)cc3O)ccc21	30	i	36	10	58*	43*
Cc1ccc(C(=O)NC2CCCc3ccccc32)o1 (centres undefined)	-1	i	-4	25*	-12	-2
C/C(=N\OC(=O)NC(C)C)c1sc(-c2ccc(Cl)cc2)nc1C	58*	i	13	-7	19	8
N/C(=N\OC(=O)c1ccc(Cl)c([N+](=O)[O-])c1)c1ccccn1	0	i	98*	-20	0	3
Cc1cc(SCC(=O)Nc2cccc(S(=O)(=O)N3CCOCC3)c2)nc2ccccc12	-6	i	4	-9	-3	-1
CCC(C)C(NC(=O)C1CCC(C)CC1)C(=O)NCc1cccnc1 (centres undefined)	-9	i	12	29*	-3	0
CCO[C@H]1OC(C(=O)NCc2ccccc2)=C[C@@H](c2ccccc2)[C@@H]1CCCO	2	i	11	-30	-1	5
NNC(=O)c1oc2nc(-c3ccco3)cc(-c3ccco3)c2c1N	5	?	7	25*	1	5
CCc1cc(C(=O)N/N=C/c2c(C)[nH]c3ccccc23)cs1	0	i	-2	-4	-5	-7
O=[N+]([O-])c1ccc(OCCO)c(P(=O)(c2ccccc2)c2ccccc2)c1	33	i	24	2	7	70*
O=C(C1CCN(c2ccc(N3CCOCC3)nn2)CC1)N1CCN(c2ccc(F)cc2)CC1	106*	i	-10	-16	0	-6
O=C(C[n+]1cnn(CC(=O)c2ccc(Cl)cc2Cl)c1)c1ccc([N+](=O)[O-])cc1	0	i	7	-17	51*	4
CCOC(=O)CSc1nnc(-c2ccco2)n1-c1ccc(C)cc1	45*	i	2	-30	29	1
O=C1c2cccc3cccc(c23)C(=O)N1OS(=O)(=O)c1ccc(Cl)cc1	-24	i	6	-17	-1	3
CN(CC(=O)O)S(=O)(=O)c1ccc2c(c1)NC(=O)CC(=O)N2	-4	i	-2	-18	-7	-6
CC(=O)c1ccc(OCC(O)CN2C(C)CCCC2C)cc1 (centres undefined)	52*	i	13	-29	14	2
Cc1cc(C)c(NC(=S)NC(=O)c2ccc(-c3ccccc3)cc2)c(C)c1	57*	i	34	-1	9	14
CC(=O)Nc1cccc(NC(=O)C(=O)c2cn(CC(=O)N3CCCCC3)c3ccccc23)c1	-6	i	12	-2	2	-6
